# Experimental data from different studies.
# Protocols differ between the studies behind these lines.
# Effect on: metabolic stability
# Species: human
# Sample: liver microsomes
setting,microsomal CLint [µL/min/mg],SMILES
,149,c1ccc(C2CCN(c3nc(-c4ccco4)nc4ccccc34)C2)nc1 (centres unmarked)
,13.3,O=S(=O)(c1ccc(-c2ccc3ncccc3c2)cc1)N1CCOCC1
"3 µM, pH 7.4",< 3,C[S+]([O-])c1ccc(-c2c(-c3ccccn3)nc3n2CCC3)cc1 (centres unmarked)
1 µM,59,COc1cc2[nH]c(C)c(-c3ccco3)c(=O)c2cc1Cl
,71.3,O=S(=O)(c1ccc(-c2ccc3nccc(Nc4ccccc4)c3c2)cc1)N1CCOCC1
,36,c1ccc(-c2nc(NCc3nccs3)c3ccccc3n2)nc1
1 µM,9,COc1cc2[nH]c(C)c(-c3ccc(F)cc3F)c(=O)c2cc1Cl
,< 1,CCn1cc2c(N3CCC(c4ccccn4)C3)nc(-c3ccccn3)nc2n1 (centres unmarked)
"3 µM, pH 7.4",44,Fc1ccc(Nc2c(-c3ccccn3)nc3ccccn23)nc1
1 µM,17,COc1cc2[nH]c(C)c(-c3ccc(S(=O)(=O)N(C)C)cc3)c(=O)c2cc1Cl
"3 µM, pH 7.4",59,FC(F)(F)c1cccc(Nc2c(-c3ccccn3)nc3ccccn23)c1
,111,NC(=O)c1cccc(-c2nc(N3CCC(c4ccccn4)C3)c3ccccc3n2)c1 (centres unmarked)
"3 µM, pH 7.4",< 3,CN(C)C(=O)c1ccc(-c2c(-c3ccccn3)nc3n2CCC3)cc1
1 µM,25,COc1cc2[nH]c(C)c(-c3ccccc3C)c(=O)c2cc1Cl
